Dynein transport: dynein cargo transport inhibition | z-score, hits read low | 220,000 compounds, 0.47% hits | 3617.4 mouse cells, GR-EGFP nuclear translocation imaging; test concentration mostly 20 µM; stimulated with dexamethasone, 1 µM; stronger effect = lower value;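 active = plate z-score of nuclear minus cytoplasmic receptor signal below a set negative limit, without overly bright fluorescence or cell loss, cut at about -3.5 in these data, passing the limit was not always enough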;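 note: z-score of nuclear minus cytoplasmic ring GR-EGFP intensity difference per well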
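Buffer or medium: tet-free medium with charcoal-stripped serum / Also added: dexamethasone agonist, 1.0 µM final, for 30 min / Timing: induction 48 h, compound 1 h, agonist 30 min / Measured by: high-content fluorescence imaging after fixation / Read-out: nuclear-to-cytoplasmic GR-EGFP distribution per well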
Insulin prom inh: TRM-6 insulin promoter activity inhibition. TRM-6 cells, insulin promoter-eGFP reporter, imaging; reporter expression induced with tamoxifen. inhibition, % at 2 µM. 130,000 compounds, 0.9% hits;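 active = inhibition above the mean plus 3 SD, with well images judged a real hit on visual review, cut at about 60% in these data, passing the limit was not always enough; inconclusive = inhibition over the cutoff but images rejected on review; inactive = inhibition not above the cutoff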
PERK inhibitor: inhibitors of human PERK kinase. 220,000 compounds, 0.17% hits. inhibition, % at 5.6 µM. CHO PERK-DD fusion, SEAP luminescence translation reporter;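 active = inhibition above the mean inhibition of all tested compounds plus 3 SD, set separately per screening campaign, cut at about 2.9% in these data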;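 note: PERK kinase domain activated by AP20187 dimerizer at 100 nM; 0% = DMSO with dimerizer and 100% = rapamycin at 8.4 µM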
Target sequence (Q9NZJ5 whole entry, looked up, the tested form may be a part): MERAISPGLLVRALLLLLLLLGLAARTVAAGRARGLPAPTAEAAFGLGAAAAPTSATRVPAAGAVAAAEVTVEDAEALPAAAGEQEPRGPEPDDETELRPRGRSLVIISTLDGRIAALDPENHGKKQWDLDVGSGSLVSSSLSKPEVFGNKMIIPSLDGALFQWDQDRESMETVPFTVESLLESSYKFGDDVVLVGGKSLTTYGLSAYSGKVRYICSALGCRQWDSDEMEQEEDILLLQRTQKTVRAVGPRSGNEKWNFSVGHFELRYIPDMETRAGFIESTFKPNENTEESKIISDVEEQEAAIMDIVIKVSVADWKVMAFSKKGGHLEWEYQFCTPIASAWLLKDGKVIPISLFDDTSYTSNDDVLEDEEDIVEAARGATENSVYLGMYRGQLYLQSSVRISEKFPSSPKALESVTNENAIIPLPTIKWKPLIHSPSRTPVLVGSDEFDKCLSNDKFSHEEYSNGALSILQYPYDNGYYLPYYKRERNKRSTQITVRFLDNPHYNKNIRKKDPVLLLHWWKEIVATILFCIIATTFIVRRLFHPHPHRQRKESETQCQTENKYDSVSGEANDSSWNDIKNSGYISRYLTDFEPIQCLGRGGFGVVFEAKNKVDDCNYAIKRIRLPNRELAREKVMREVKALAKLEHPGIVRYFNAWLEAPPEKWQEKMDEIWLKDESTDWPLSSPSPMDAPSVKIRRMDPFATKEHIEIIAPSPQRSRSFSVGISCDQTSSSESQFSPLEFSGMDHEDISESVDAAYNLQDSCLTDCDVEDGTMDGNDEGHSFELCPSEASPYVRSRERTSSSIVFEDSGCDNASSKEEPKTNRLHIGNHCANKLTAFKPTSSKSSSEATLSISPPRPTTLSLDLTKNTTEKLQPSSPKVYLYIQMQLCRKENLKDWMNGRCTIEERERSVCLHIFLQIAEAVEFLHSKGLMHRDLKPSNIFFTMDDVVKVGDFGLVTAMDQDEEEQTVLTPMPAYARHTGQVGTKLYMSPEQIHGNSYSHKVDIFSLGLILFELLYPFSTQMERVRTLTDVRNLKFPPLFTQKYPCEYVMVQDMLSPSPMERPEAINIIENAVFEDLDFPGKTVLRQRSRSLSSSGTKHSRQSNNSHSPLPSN
Insulin prom up: MIN6 insulin promoter up-regulation | z-score at 5 µM | MIN6 insulin promoter-GFP reporter, high-content imaging; stronger effect = higher value | 190,000 compounds, 0.3% hits;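 active = z-score above 3 at 5 µM with at least 500 cells counted in the well; inconclusive = wells under 500 cells, flagged as cytotoxic or low count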
Autophagy HCS: modulators of autophagy | MEF GFP-LC3 puncta imaging; test concentration mostly 10 µM | calls only at 10 µM (by protocol) | 190,000 compounds, 0.98% hits | AID 463193;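 active = percentage of spot-positive cells more than 3 SD above its plate mean, without a fluorescence outlier flag or 80% toxicity; inconclusive = no clear call, values can overlap the other calls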;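 note: spot-positive cell cutoff set from DMSO-treated cells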
* = called active by the depositor; i = inactive; ? = inconclusive; · = no result given; + = active, no number. Rows were chosen to be rich in hits. Some 2.1% of all compounds tested hit in one or more screens of this group.

SMILES | Dynein transport | Insulin prom inh | PERK inhibitor | Insulin prom up | Autophagy HCS
CC(C)Sc1nnc(CNC(=O)C23CC4CC(CC(C4)C2)C3)n1C1CCCCC1 | 0.587 | · | 0.2 | -0.03 | i
CN1C(=O)C(O)(CC(=O)c2cccnc2)c2ccccc21 (stereo not given) | 0.291 | 28.9 | 0.3 | · | i
CC1(C(=O)NC2CCCCCCC2)CC1(Cl)Cl (stereo not given) | 0.894 | · | -0.4 | 0.89 | i
CCOc1ccc(CN(C(=O)c2oc3cc(C)ccc3c2C)C2CCS(=O)(=O)C2)cc1 (stereo not given) | 2.96 | 65.6* | -1.8 | 0.43 | i
N#CCC(=O)c1sccc1-n1cccc1 | 0.242 | 7.1 | 2.0 | 1.41 | i
COCCOC(=O)c1[nH]c2c(c1C)C(=O)CC(c1cccs1)C2 (stereo not given) | 1.46 | -154.1 | 0.4 | 0.49 | +
O=C(Nc1cccc(S(=O)(=O)N2CCOCC2)c1)c1cnccn1 | -0.808 | · | 0.3 | -0.16 | i
CCCC[N+](CC#Cc1ccccc1)(CCCC)CCCS(=O)(=O)[O-] | -0.319 | 18.8 | 0.4 | 0.43 | i
COc1ccccc1N1CCN(C/C(O)=C(\C#N)c2nc(-c3ccccc3)cs2)CC1 | -0.591 | -41.7 | -0.2 | 3.2* | i
O=C(c1ccco1)N1CCN(C(=O)c2cc3c(=O)oc4ccccc4c3s2)CC1 | -0.562 | · | -0.6 | 0.51 | +
CN(C)CCn1c(=S)[nH]c2ncccc2c1=O | 1.21 | · | -0.2 | -0.86 | i
CCc1nc(NCCCN2CCOCC2)c2oc3ccccc3c2n1 | -0.781 | 61.1 | -0.8 | -0.03 | i
CCN(CC)CCCN1CC(O)=C(c2nc3ccccc3s2)C1=N | 0.11 | 65.7* | -0.7 | -0.89 | i
Cc1n[nH]c(C)c1CCC(=O)N/N=C/C=C/c1ccccc1 | -0.58 | -50.0 | 0.8 | -0.73 | i
CCCCCCN=CC1=C(O)C(C(=O)OC)C(C)(C)CC1=O (stereo not given) | -0.598 | 93.1* | -0.5 | -0.84 | i
CSc1nc2ccccc2n1C(=O)Oc1ccccc1 | -0.0981 | 86.7* | 1.5 | -0.13 | i
CCOc1ccc(N(C(=O)CNC(=O)c2cccs2)C(C(=O)NCC2CCCO2)c2ccc(OC)c(OC)c2)cc1 (stereo not given) | -0.675 | 5.0 | -0.4 | 0.43 | +
CCOC(=O)c1sc(NC(=O)c2sccc2C)cc1C | -5.56 | 13.3 | -1.8 | 3.1* | i
CCOC(=O)c1c(C)[nH]c(C(=O)OCC(=O)Nc2cc(C)c(Cl)cc2OC)c1C | -0.285 | · | 1.3 | -0.48 | +
CCOC(=O)c1ccc(N2C(=O)CC(Sc3nnc(C)s3)C2=O)cc1 (stereo not given) | -3.53* | · | 0.1 | -0.58 | i
Cc1ccc(Nc2nnc(SCC(=O)N(C)C3CCS(=O)(=O)C3)s2)cc1 (stereo not given) | 0.773 | 33.3 | 1.0 | -0.06 | i
CC(C)=NNc1nc2c(c(=O)n(C)c(=O)n2C)n1CCc1ccccc1 | 1.86 | · | 0.4 | 4.22* | i
CN(C)S(=O)(=O)c1ccc2c(c1)c(=O)c(C(=O)N1CCOCC1)cn2C | -0.929 | · | 1.2 | 1.02 | ·
C=CCNc1ncnc2c1ncn2C1OC(CO)C(O)C1O (stereo not given) | -0.385 | · | 3.0* | -0.54 | i
Cc1ccc(Nc2c(-c3cccnc3)nc3ccc(Br)cn23)cc1 | 0.321 | · | 2.8 | -0.76 | +
SMILES | Dynein transport | Insulin prom inh | PERK inhibitor | Insulin prom up | Autophagy HCS
CCOCC(=O)Nc1cc(C(=O)Nc2cc(C)cc(C)c2)ccc1Cl | -0.0157 | · | -0.1 | -0.27 | i
CCN(CCNC(=O)C1CCN(S(=O)(=O)CC)CC1)c1ccccc1 | 0.414 | 20.0 | 1.0 | 0.75 | i
CC1(C)Cc2c(sc3ncnc(N)c23)CO1 | -0.424 | 82.9* | 1.3 | -0.38 | i
COc1cc(C)nc(N2CCCC(C(=O)Nc3cccc(Cl)c3C)C2)n1 (stereo not given) | -0.203 | · | 1.1 | 3.87* | i
Cc1ccc(C)c(OCC(=O)Nc2cc(C(=O)O)cc(C(=O)O)c2)c1 | 0.486 | · | 3.4* | -0.01 | i
Cc1cc(-c2ccccc2)c2c3c(cn2n1)c(=O)n(C)c(=O)n3C | 0.0851 | -5.3 | 0.0 | -0.13 | i
CC(C)c1ccc(S(=O)(=O)/N=C2/C=C(Sc3ncn[nH]3)C(=O)c3ccccc32)cc1 | -5.27* | -117.7 | -0.4 | 1.3 | i
Cc1ccc(/C=C/C(=O)c2c(C)nc3ccccn23)cc1 | -0.422 | · | -1.0 | 0.43 | i
C(=N\N=C\c1cccnc1)/c1cccnc1 | 0.0496 | -15.6 | 0.3 | 0.99 | i
CCn1c(=O)cc(SCC(=O)NCc2ccco2)c2ccccc21 | -0.355 | · | -1.0 | -0.71 | +
Cc1cccc(C2c3[nH]c4ccccc4c3CCN2Cc2cccn2-c2ncccn2)c1 (stereo not given) | -1.55 | · | 0.9 | -1.56 | i
COc1ccc(NC(=O)c2[nH]c(C)c(C(C)=O)c2C)cc1Cl | -0.333 | 3.2 | 0.6 | 3.83* | i
CCOC(=O)C1(Cc2ccccc2Cl)CCN(C(=O)c2cnccn2)CC1 | -0.262 | · | 0.4 | -0.36 | i
Cn1c(=O)c2c(nc(NCc3ccccc3)n2CCCc2ccccc2)n(C)c1=O | 0.0116 | -252.6 | -0.2 | -0.89 | i
Cc1nc(C)n(C(C)CC(=O)O)n1 (stereo not given) | 0.853 | · | 0.1 | 0.17 | i
Cn1nc(C(F)(F)F)cc1-c1ccc(S(N)(=O)=O)s1 | 1.87 | · | 1.0 | 0.36 | ·
CC1=C(C(=O)N2CCOCC2)C(c2ccc(OC(F)F)cc2)NC(=S)N1c1ccccc1 (stereo not given) | 0.308 | 36.8 | 0.9 | -0.42 | +
O=C1c2ccccc2C(=O)N1c1ccc(-c2nc3ccccc3o2)cc1 | 1.28 | · | 0.5 | -0.08 | +
CC(=O)NCC(=O)N1CCCC(C(=O)c2ccc(Oc3ccccc3)cc2)C1 (stereo not given) | 2.61 | · | 1.2 | -0.41 | i
c1ccc(-n2ncc3c(N4CCN(c5ccccn5)CC4)nc(N4CCCCCC4)nc32)cc1 | 3.35 | · | 0.4 | 4.11* | i
O=C(OCC#CCSc1nnc(-c2ccc([N+](=O)[O-])cc2)o1)c1cccs1 | 0.0766 | 6.5 | 0.8 | 0.43 | i
CCc1ccc(-c2cn3c(n2)SCC3)cc1 | 0.601 | 83.3* | 0.5 | -0.42 | i
COC(=O)C1=C2SC(C)C(=O)N2C(N)=C(C#N)C1c1ccc(OC)c(OC)c1 (stereo not given) | 1.87 | 81.8* | 1.5 | 0.79 | i
CC(=O)NC(c1ccc(Cl)cc1)c1c(O)ccc2ccc(O)cc12 (stereo not given) | 0.224 | · | -0.7 | 10.6* | i
CC1CCN(c2ccc(C(=O)NCc3ccco3)cc2[N+](=O)[O-])CC1 | -0.659 | 18.4 | -1.1 | 0.61 | i
CC(=O)C1C(c2ccccc2)c2c(noc2C)CC1(C)O (stereo not given) | -0.361 | · | 3.2* | 2.09 | ·
COc1ccccc1OCC(O)Cn1c(=N)n(Cc2ccccc2)c2ccccc21 (stereo not given) | 0.179 | -277.8 | -1.5 | ? | +
CCn1nc(C)c(CNC(=O)CC2C(=O)NCCN2CC(C)(C)C)c1C (stereo not given) | -0.807 | 26.1 | 0.6 | · | i
COc1cc(NC(=O)NCc2ccncc2)cc(OC)c1OC | -0.531 | · | 0.7 | 0.07 | i
CCC(C)Cn1c(S(=O)(=O)O)nc2ccccc21 (stereo not given) | 0.554 | 31.2 | 1.2 | · | i

Source: PubChem BioAssay
